What all share (type): tissue-based
Data set [1] has as its target T1, Ectonucleoside triphosphate diphosphohydrolase 1 (Bos taurus, UniProt O18956).
T1 sequence (O18956 whole entry): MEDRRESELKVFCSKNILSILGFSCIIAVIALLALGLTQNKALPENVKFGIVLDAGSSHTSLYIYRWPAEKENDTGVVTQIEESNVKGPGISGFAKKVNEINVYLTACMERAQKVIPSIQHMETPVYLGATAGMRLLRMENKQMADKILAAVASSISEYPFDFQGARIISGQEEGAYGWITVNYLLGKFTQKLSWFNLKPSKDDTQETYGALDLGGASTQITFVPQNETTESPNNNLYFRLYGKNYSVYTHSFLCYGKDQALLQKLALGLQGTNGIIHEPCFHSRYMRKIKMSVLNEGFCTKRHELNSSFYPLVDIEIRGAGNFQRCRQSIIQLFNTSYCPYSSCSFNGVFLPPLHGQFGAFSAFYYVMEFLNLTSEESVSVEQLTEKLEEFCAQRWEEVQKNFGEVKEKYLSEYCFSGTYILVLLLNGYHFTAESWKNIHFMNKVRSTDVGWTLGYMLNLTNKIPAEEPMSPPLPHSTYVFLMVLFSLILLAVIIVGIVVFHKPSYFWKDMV
Briefly: (§1) Tested for inhibition of Nucleoside Triphosphate Diphosphohydrolase (NTPDase) from bovine spleen. The method, boiled down:
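Bovine spleen particulate fraction. Medium: 8 mM CaCl2, 5 mM tetramisole, 50 mM Tris, 50 mM imidazole, pH 7.6, 37 °C. Started with 1.9 μg enzyme, stopped after 7 min; Pi release read by malachite green. Triplicate.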

Compound in data set [2]: CCCCNc1nc(N)c2ncn([C@@H]3O[C@H](COP(=O)(O)OP(=O)(O)OP(=O)(O)O)[C@@H](O)[C@H]3O)c2n1
The description is as §1. The essentials:
(§2)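 Bovine spleen particulate fraction. […] Medium: 8 mM CaCl2, 5 mM tetramisole, 50 mM Tris, 50 mM imidazole, pH 7.6, 37 °C. Started with 1.9 μg enzyme, stopped after 7 min; Pi release read by malachite green. Triplicate.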

Compound in data set [3]: CCCCNc1nc2c(N)ncnc2n1[C@@H]1O[C@H](COP(=O)(O)OP(=O)(O)OP(=O)(O)O)[C@@H](O)[C@H]1O
The data set is described as §1. The method, boiled down:
as §2

Compound in data set [4]: CCCCOc1nc(N)c2ncn([C@@H]3O[C@H](COP(=O)(O)OP(=O)(O)OP(=O)(O)O)[C@@H](O)[C@H]3O)c2n1
Described as §1. The method, boiled down: as §2

Compound in data set [5]: CCCCOc1nc2c(N)ncnc2n1[C@@H]1O[C@H](COP(=O)(O)OP(=O)(O)OP(=O)(O)O)[C@@H](O)[C@H]1O
The data set is described as §1. The essentials: as §2

Compound in data set [6]: CCCCSc1nc(N)c2ncn(C3O[C@H](COP(=O)(O)OP(=O)(O)O)[C@@H](O)[C@H]3O)c2n1
The data set is described as §1. The essentials:
as §2

Compound in data set [7]: CCCCSc1nc(N)c2ncn([C@@H]3O[C@H](COP(=O)(O)OP(=O)(O)OP(=O)(O)O)[C@@H](O)[C@H]3O)c2n1
Described as §1. The method, boiled down: as §2

Compound in data set [8]: CCSc1nc2c(N)ncnc2n1[C@@H]1O[C@H](COP(=O)(O)OP(=O)(O)OP(=O)(O)O)[C@@H](O)[C@H]1O
Described as §1. The essentials:
as §2

Compound in data set [9]: Nc1ncnc2c1nc(Br)n2C1O[C@H](COP(=O)(O)OP(=O)(O)OP(=O)(O)O)[C@@H](O)[C@H]1O
The description is as §1. The essentials: as §2

Compound in data set [10]: Nc1ncnc2c1ncn2[C@@H]1O[C@H](COP(=O)(O)OP(=O)(O)O)[C@@H](O)[C@H]1O
The data set is described as §1. The essentials:
as §2

Compound in data set [11]: Nc1ncnc2c1ncn2[C@@H]1O[C@H](COP(=O)(O)OP(=O)(O)OP(=O)(O)O)[C@@H](O)[C@H]1O
The data set is described as §1. The method, boiled down:
as §2

The text below walks through data of ChEMBL document CHEMBL1133102, “Novel inhibitors of nucleoside triphosphate diphosphohydrolases: chemical synthesis and biochemical and pharmacological characterizations” (J Med Chem, 2000).

As usually defined, the Ki is a measure of affinity in units of concentration, obtained from inhibition or displacement. A lower Ki goes with higher affinity. In data set [1], `Nc1ncnc2c1nc(SC1CCCCCC1)n2C1O[C@H](COP(=O)(O)OP(=O)(O)OP(=O)(O)O)[C@@H](O)[C@H]1O` (stereo partly specified) registered an inhibition constant Ki of 31 µM.

B1: Ectonucleoside triphosphate diphosphohydrolase 1 (Bos taurus), O18956 (protein)
chain: T1 sequence (O18956 whole entry)
One may read the Km as the substrate concentration at which the rate is half of its maximum. In the case of B1, the Km in data set [2] is 32 µM; in data set [3] it was 20 µM; in [4], 28 µM; in [5], 26 µM; in data set [6] it was 63 µM; in [7], 36 µM. The Michaelis-Menten constant (Km) in data set [8] came out at 12 µM; in data set [9] it was 22 µM; in data set [10], 33 µM; in [11] it was 18 µM.
